High-throughput results: PubChem BioAssay, several laboratories
DAGLB inhibitor – DAGLB lipase inhibitors, primary screen, biochemical, fluorescence, HTS; Diacylglycerol lipase-beta (Homo sapiens), Q8NCG7; HEK293T DAGLB membrane lysate, EnzChek fluorogenic substrate; inhibition, % at 5.17 µM; 340,000 compounds, 0.059% hits; in the data active means inhibition above about 34%
DNA FID counter – compounds displacing fluorescent DNA intercalator, primary screen, artefact control for HCV NS3 helicase inhibitor project, biochemical, FID fluorescence | DNA fluorescent intercalator displacement | inhibition, % at 7.9 µM | 290,000 compounds, 0.17% hits; in the data active means inhibition above about 37%;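 further: higher means more ethidium bromide displaced from hairpin DNA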
HCV core dimer – inhibitors of HCV core protein dimerization, primary screen, biochemical, TR-FRET, high-throughput; TR-FRET GST/Flag-core106 dimerization, 1536-well; inhibition, % at 5 µM; 300,000 compounds, 0.33% hits;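 active means inhibition above the mean of all tested compounds plus 3 SD, set per screening campaign, cut at about 45% in these data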
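Material: Tagged HCV core106 pair (GST and Flag) | Amount: GST-core106 13.5 nM, Flag-core106 17 nM | Medium: KF-containing HEPES buffer, pH 7.45, DTT, CHAPS, BSA | Reagent: Eu donor and XL665 acceptor anti-tag antibodies | Schedule: 4 h at 22.5 °C | Technique: Time-resolved FRET, ex 340 nm, em 617 and 671 nm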
HCV NS3 hel inh – inhibitors of HCV NS3 helicase, primary screen, biochemical, Cy5 molecular beacon fluorescence; Hepatitis C virus NS3 helicase; NS3 helicase DNA unwinding; inhibition, % at 10.9 µM; 290,000 compounds, 0.56% hits; AID 1800, 2009;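 active means inhibition above the mean of all tested compounds plus 3 SD, set per campaign, cut at about 35% in these data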
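System: HCV NS3 helicase fragment; control set: DMSO and thioflavine S; technique: Cy5 fluorescence at 0 and 60 min, beacon hairpin quenching; reagent: beacon DNA duplex substrate plus ATP; replicates: singlicate; schedule: 1 h reaction at 25 °C, ATP-initiated; medium: MOPS buffer pH 6.5 with MgCl2, DTT, Tween20, BSA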
GPR7 antagonist – GPR7 receptor antagonists, primary screen, cell-based, fluorescence, single concentration | GPR7-expressing cells, fluorescence antagonist assay | 290,000 compounds, 1.1% hits | inhibition, % at 4.4 µM | Neuropeptides B/W receptor type 1 (Homo sapiens), P48145; in the data active means inhibition above about 16%, passing the limit was not always enough;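 further: cells stimulated with the agonist NPW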
GRK2 inh – compounds blocking aptamer binding on GRK2 – biochemical, human GRK2, bead flow cytometry, HTS, primary screen; Beta-adrenergic receptor kinase 1 (Homo sapiens), P25098; FAM-aptamer displacement from GRK2; inhibition of aptamer binding, % at 10 µM; 330,000 compounds, 0.59% hits; AID 488847, 2010;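 active means inhibition of aptamer binding above 40%, roughly 3 SD of noise, on plates passing a quality check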;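 further: median bead fluorescence of bound FAM aptamer so fluorescent compounds give negative values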
Target sequence (P25098 whole entry, looked up): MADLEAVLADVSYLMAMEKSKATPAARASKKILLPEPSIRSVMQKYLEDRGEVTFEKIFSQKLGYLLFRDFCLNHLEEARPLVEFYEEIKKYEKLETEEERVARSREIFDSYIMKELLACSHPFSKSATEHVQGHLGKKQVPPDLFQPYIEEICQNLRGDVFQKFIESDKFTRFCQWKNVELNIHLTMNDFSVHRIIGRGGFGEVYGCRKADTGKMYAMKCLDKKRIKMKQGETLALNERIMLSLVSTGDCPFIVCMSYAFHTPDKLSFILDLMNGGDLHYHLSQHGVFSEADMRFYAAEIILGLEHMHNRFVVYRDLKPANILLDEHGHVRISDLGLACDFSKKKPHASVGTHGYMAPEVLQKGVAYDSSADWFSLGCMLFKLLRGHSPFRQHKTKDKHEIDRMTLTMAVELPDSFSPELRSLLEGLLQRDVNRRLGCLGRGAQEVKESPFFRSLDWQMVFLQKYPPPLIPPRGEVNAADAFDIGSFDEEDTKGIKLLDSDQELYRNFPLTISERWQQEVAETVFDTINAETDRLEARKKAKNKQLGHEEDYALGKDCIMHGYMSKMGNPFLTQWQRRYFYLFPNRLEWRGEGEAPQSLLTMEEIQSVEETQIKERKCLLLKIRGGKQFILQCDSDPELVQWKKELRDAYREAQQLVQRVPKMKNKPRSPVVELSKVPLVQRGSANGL
A number is an active result; - = inactive; . = no result given. A selection: hits, their analogues and other compounds. The true share with any hit is near 2.2%.

SMILES	DAGLB inhibitor	DNA FID counter	HCV core dimer	HCV NS3 hel inh	GPR7 antagonist	GRK2 inh
O=[N+]([O-])c1ccc(NCCCNS(=O)(=O)c2ccc(Cl)cc2)c(Cl)c1	-	-	-	-	54	-
O=S(=O)(c1cc(-c2nc3ccccc3s2)ccc1Cl)N1CCOCC1	.	-	.	-	23	.
N=c1n(CCN2CCCC2)c2ccccc2n1CC(O)c1ccc(Cl)c(Cl)c1 (stereo unspecified)	-	48	-	-	39	-
Cc1cccc(N2NC(=O)/C(=C/c3ccc(-c4ccc(Cl)c(C(=O)O)c4)o3)C2=O)c1	-	-	.	-	-	.
COC(=O)C(C)Oc1ccc(Cl)c(CN2OCC(C)(C)C2=O)c1 (stereo unspecified)	-	.	-	.	.	-
CCC(=O)NC(c1cccs1)c1cc([N+](=O)[O-])c2cccnc2c1O (stereo unspecified)	-	-	-	-	-	-
NS(=O)(=O)c1ccc(N/C=C\C(=O)c2ccc3ccccc3c2)cc1	-	-	-	-	-	49.0
O=C(NC1CCCC1)C(c1cccs1)N(CC1CCCO1)C(=O)Cc1cccs1 (stereo unspecified)	-	-	-	-	17.6	-
CN(C)Cc1ccccc1CNC(=O)c1cccc(S(=O)(=O)Nc2ccc3c(c2)OCO3)c1	-	.	.	.	.	.
O=C(Nc1ccc(-c2nc3ccccc3s2)c(OC(=O)c2ccccc2)c1)c1ccccc1	-	-	58	-	-	-
COc1cccc(NC(=O)CN(C)C(=O)CCc2nc3sc4c(c3c(=O)[nH]2)CCCC4)c1	-	-	49	-	-	-
O=C(Cc1ccccc1)N1CCN(c2ccccc2F)CC1	-	-	-	-	-	-
O=C(COC(=O)c1cccnc1Cl)NCCc1ccc(F)cc1	-	.	.	.	.	-
Nc1ccc(S(=O)(=O)c2cc(O)c3ccccc3c2O)cc1	-	.	.	.	.	.
COc1ccc(CCCNC(=O)C2CCC(=O)N(CCc3cccc(F)c3)C2)cc1 (stereo unspecified)	-	-	-	-	-	-
FC(F)(F)c1ccccc1CN1CCN(C2CCCCCC2)CC1	-	-	-	-	20	-
O=C(Nc1ccccc1)Nc1ccc(Cl)c(S(=O)(=O)N2CCOCC2)c1	-	-	-	-	18	-
Cn1c(SCC(N)=O)nnc1-c1ccc(S(=O)(=O)N2CCCC2)cc1	-	-	-	-	-	-
Cc1ncc(C(O)c2ccccc2)n1Cc1ccccc1 (stereo unspecified)	-	.	.	.	.	.
Cc1cc(OC(C)C(=O)NCCN2CCOCC2)c2c(C)cc(=O)oc2c1 (stereo unspecified)	-	-	-	-	-	-
Cc1nc(NCc2ccco2)c(C#N)c2c1COC(C)(C)C2	-	-	-	-	-	-
COC(=O)c1cccc(NC(=O)CC2C(=O)NCCN2C(=O)Nc2cc(C)cc(C)c2)c1 (stereo unspecified)	-	-	-	-	-	-
CN1CCN(c2ccccc2NC(=O)c2cccc(OCc3ccccc3)c2)CC1	-	-	-	-	18	-
Cc1ccc(C(=O)N/C(=C\c2ccc(-c3ccc(Cl)cc3)o2)C(=O)NCCCN(C)C)cc1	.	53	-	-	27	-
COc1ccc(S(=O)(=O)Nc2ccc3c(c2)n(C)c(=O)n3C)cc1OC	-	-	-	-	-	-
SMILES	DAGLB inhibitor	DNA FID counter	HCV core dimer	HCV NS3 hel inh	GPR7 antagonist	GRK2 inh
Cc1ccc(Cc2c(C)nc3nc(SCC(=O)NCCCN4CCCCCC4)nn3c2C)cc1	.	-	93.8	-	-	-
CCOc1ccc(CN(C)C(=O)c2ccc(S(=O)(=O)N(C)c3ccccc3OC)cc2)cc1	-	.	.	.	.	-
Cc1ccc(CSc2cc(C)[nH]c(=O)n2)cc1	-	-	53	-	-	-
OCCC1CN(Cc2ccccc2OC2CCCC2)CCN1Cc1ccsc1 (stereo unspecified)	-	-	-	-	20	-
O=C1OC(c2ccc3c(c2)OCO3)=N/C1=C\c1ccc(C(=O)O)cc1	-	-	-	-	-	53
COc1ccc(NC(=S)N(CCCN2CCCC2)Cc2cccn2Cc2ccc(Cl)cc2)cc1Cl	-	-	-	-	19.5	-
